Screens deposited in PubChem BioAssay by several laboratories.
Most compounds without a hit are left out; they make up all but 2.4% or so of the library.
aDG glyco act = increases alpha dystroglycan glycosylation; Pro5-aDG cells, alpha-DG glycosylation AlphaScreen (IIH6); 0% Pro5, 100% B10-LARGE cell signal; activation, % at 10 µM; 0.22% of 360,000 active; AID 624168;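 active means activation of at least 8% versus controls, or a plate z-score of at least 8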;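 further: Pro5 are CHO cells carrying HIG-tagged alpha-DG that lacks glycosylation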
Tb MetRS inh = blocks T. brucei methionyl-tRNA synthetase activity | purified T. brucei MetRS, ATP depletion, Kinase-Glo luminescence | inhibition, % at 11.9 µM | 0.4% of 360,000 active | AID 624268;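 active means inhibition above a per-plate cutoff of the control wells' mean inhibition plus 3 SD, cut at about 5.5% in these data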;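 further: 0% = DMSO wells median and 100% = median of wells with control inhibitor compound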
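Dosing: 11.9 µM compound single dose, 0.9% DMSO; Assay system: purified T. brucei MetRS enzyme; Measured by: Kinase-Glo luciferase luminescence reporting remaining unconsumed ATP; Schedule: 15 min plus 2 h at 25 °C.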
MC4R barr agon = activates human MC4R beta-arrestin recruitment | P32245 | U2OS MC4R beta-arrestin complementation, luminescence; percent of melanotan II response, DMSO zero | activation, % at 8.9 µM | 0.98% of 360,000 active | AID 540308;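 active means activation above a per-plate cutoff, the mean activation of sample wells on that plate plus 3 SD, cut at about 8% in these data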
H9c2 TAG inh = reduces triacylglycerol accumulation in H9c2 cells. Nile Red lipid (TAG) fluorescence; cells loaded with 200 µM oleic acid. inhibition, % at 12.5 µM. 0.66% of 230,000 active. AID 651582;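 active means pattern-corrected inhibition of lipid staining of at least 50% with the nuclear-stain viability signal not falling by more than 50%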;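 further: 0% = DMSO wells and 100% = triacsin C control wells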
NTR1 ag = agonists of human neurotensin receptor NTR1; P30989; NTR1-U2OS beta-arrestin-GFP spot imaging, agonist mode; activation, % at 20 µM; 0.17% of 330,000 active;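 active means activation at or above 40% of the spot to cytoplasm intensity ratio, with at least 20 cells analyzed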;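 further: 0% = DMSO without peptide and 100% = 100 nM NTR1 peptide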
MC4R antagonist = human MC4R antagonism in cAMP assay; P32245; MC4R-expressing cells, MTII-stimulated cAMP, LANCE TR-FRET; inhibition, % at 6.5 µM; 0.48% of 360,000 active; AID 540295;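 active means inhibition above its plate's cutoff, the mean of tested wells on that plate plus 3 SD, cut at about 29% in these data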;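 further: 0% = Melanotan II alone and 100% = Melanotan II plus saturating MCL0020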
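Assay system: human MC4R-expressing U2OS cells; reagent: Melanotan II stimulation of cells; dosing: 6.5 µM single dose; timing: compound 30 min, challenge 1 h, detection 1 h; signal: TR-FRET cAMP assay; replicates: one well per compound, no replicates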
NTR1 ag confirm = confirmation of agonists of human NTR1; activation, % at 20 µM; NTR1-U2OS beta-arrestin-GFP translocation imaging; 38% of 480 active; shares compounds with NTR1 ag;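 active means mean activation at 20 µM of at least 40%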;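 further: 0% = DMSO without peptide and 100% = 100 nM NTR1 peptide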
cAMP nonselect = U2OS forskolin cAMP inhibition counter-screen; shares compounds with MC4R antagonist; parental U2OS, LANCE TR-FRET; inhibition, % at 6.5 µM; 26% of 1,600 active; AID 602193;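 active means mean inhibition over triplicates above the low-control well mean plus 3 SD, set per campaign, cut at about 13% in these data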;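 further: signal is single emission at 671 nm which falls as cellular cAMP rises; 0% = forskolin-stimulated wells and 100% = buffer without forskolin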
MC4R antag conf = human MC4R cAMP antagonism confirmation; 27% of 1,600 active; MC4R-expressing cells, MTII-stimulated cAMP, TR-FRET; shares compounds with MC4R antagonist; inhibition, % at 6.5 µM; in the data active means inhibition above about 29%;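 further: 0% = agonist stimulated wells alone and 100% = agonist stimulated wells plus saturating reference antagonist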
MC4R barr conf = human MC4R beta-arrestin agonism confirmation; 31% of 2,400 active; activation, % at 8.9 µM; U2OS MC4R beta-arrestin recruitment, luminescence; scaled DMSO 0%, Melanotan II 100%; shares compounds with MC4R barr agon;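 active means mean activation across replicates above the hit cutoff set in the earlier primary screen, cut at about 8% in these data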
MOR DOR agonist = OPRM1-OPRD1 heterodimer agonism counter-screen. AID 602194. activation, % at 9.2 µM. shares compounds with MC4R barr agon. 5.8% of 2,400 active. U2OS PathHunter beta-arrestin, beta-gal luminescence; percent of deltorphin B response, DMSO zero;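 active means mean activation across replicates exceeds the hit threshold derived in the earlier primary screen, cut at about 18% in these data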;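 further: 100% = deltorphin B at 0.9 µM final and 0% = DMSO alone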
Target sequence (P35372 whole entry, looked up): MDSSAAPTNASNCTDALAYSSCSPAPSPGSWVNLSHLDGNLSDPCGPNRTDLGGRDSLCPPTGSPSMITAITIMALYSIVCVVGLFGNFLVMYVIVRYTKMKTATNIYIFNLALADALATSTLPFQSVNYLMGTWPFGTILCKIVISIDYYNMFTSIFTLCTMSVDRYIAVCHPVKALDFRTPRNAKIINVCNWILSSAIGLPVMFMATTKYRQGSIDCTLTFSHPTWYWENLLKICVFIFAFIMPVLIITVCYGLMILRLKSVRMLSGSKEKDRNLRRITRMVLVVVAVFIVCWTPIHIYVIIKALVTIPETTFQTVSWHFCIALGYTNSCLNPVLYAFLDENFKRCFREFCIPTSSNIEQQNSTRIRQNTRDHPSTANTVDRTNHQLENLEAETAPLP
Target sequence (P41143 whole entry, looked up): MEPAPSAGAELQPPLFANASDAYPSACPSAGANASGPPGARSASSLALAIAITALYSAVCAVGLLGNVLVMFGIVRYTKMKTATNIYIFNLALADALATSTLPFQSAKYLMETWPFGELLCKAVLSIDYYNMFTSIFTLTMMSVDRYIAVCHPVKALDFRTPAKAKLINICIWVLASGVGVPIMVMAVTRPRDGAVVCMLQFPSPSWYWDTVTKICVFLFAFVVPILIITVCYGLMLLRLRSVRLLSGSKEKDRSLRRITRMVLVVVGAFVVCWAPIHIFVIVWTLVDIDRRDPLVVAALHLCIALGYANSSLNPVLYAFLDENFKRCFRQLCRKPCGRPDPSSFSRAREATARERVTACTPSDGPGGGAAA
* hit, by the source's call; nt = no result shown.

SMILES	aDG glyco act	Tb MetRS inh	MC4R barr agon	H9c2 TAG inh	NTR1 ag	MC4R antagonist	cAMP nonselect	MC4R antag conf	others
C=C1C(C)C2C(Cc3ccccc3)NC(=O)C23OC(=O)/C=C/C(O)CCCC(C)C/C=C/C3C1O (stereo unspecified)	0	0	0	106	nt	36*	1	-2
CCC1(Cc2ccccc2)C(=O)NC(=S)N(C)C1=O (stereo unspecified)	0	0	-1	2	nt	12	nt	nt
CCCCCN1C(=O)c2ccccc2[C@@]2(C(=O)OCC)Cc3cc(OC)ccc3[C@@H]12	0	0	nt	nt	nt	nt	nt	nt
CC(=O)C1CCC2(O)C3CCC4=CC(=O)CCC4(C)C3CCC12C (stereo unspecified)	0	0	2	7	nt	2	nt	nt
COc1ccccc1N1C(=O)NC(=O)/C(=C\c2cnn(-c3ccccc3)c2)C1=O	0	1	2	-10	20	30*	11	9
O=C1NC(=O)N(c2cccc(Cl)c2)C(=O)/C1=C\c1ccc(Sc2nc3ccccc3[nH]2)o1	0	1	-2	-25	0	24	nt	nt
COc1cccc(C(c2nnnn2Cc2ccccc2)N2CCC3(CC2)C(=O)NCN3c2ccccc2)c1OC (stereo unspecified)	0	0	nt	nt	nt	nt	nt	nt
O=C1NC(=O)N(Cc2ccccc2)C(=O)/C1=C/C=C/c1ccco1	0	0	0	16	4	-7	nt	nt
CCOP(=O)(CCP(=O)(OCC)OCC)OCC.C[CH2][Sn]([Cl])([Cl])[CH2]C	0	1	-2	109	nt	70*	11	29*
CN(C)c1ccc(/C=C2/C(=O)NC(=O)N(Cc3ccco3)C2=O)cc1	0	0	1	nt	9	12	nt	nt
CCOC(=O)c1cc2c(cn1)[C@@H](CCO)NC2	0	1	-3	0	nt	9	nt	nt
O=C1NC(=O)N(c2ccccc2)C(=O)/C1=C/c1ccc(Sc2ccccc2)o1	0	0	-2	nt	nt	29*	18*	6
Nc1ncnc2c1ccn2[C@@H]1O[C@H](CO)[C@@H](O)[C@H]1O	0	1	0	nt	-1	45*	94*	78*
C/C(=N\Nc1cccc2ccccc12)c1c(O)n(Cc2ccccc2)c(=O)[nH]c1=O	0	0	0	nt	4	29*	-2	-7
O=C1NCN(c2ccccc2)C12CCN(C(c1ccccc1OC(F)(F)F)c1nnnn1-c1ccc3c(c1)OCCO3)CC2 (stereo unspecified)	0	0	nt	nt	nt	nt	nt	nt
Cc1ccccc1CN1Cc2cnnn2-c2ccccc2C1C#N (stereo unspecified)	0	0	-1	57	nt	37*	5	45*
COC(=O)C1=C(c2ccccc2OCc2ccccc2)C[C@@H]2CC[C@H]1N2C(=O)NCc1cccc(F)c1	0	1	-2	33	2	6	nt	nt
Clc1ccc(C[n+]2c(-c3ccccc3)cc(-c3ccccc3)cc2-c2ccccc2)cc1	1	0	16*	36	25	-4	nt	nt	MC4R barr conf=20*;MOR DOR agonist=7
CC12CC[C@H]3[C@@H](CCC4(O)C[C@H](O)CCC34/C=N/NC(=O)c3ccccc3O)C1(O)CCC2C1=CC(=O)OC1 (stereo partly specified)	0	4	6	2	0	29*	-5	-4
Nc1cccc(SC2CC(=O)N(c3ccc(Cl)cc3C(=O)c3ccccc3)C2=O)c1 (stereo unspecified)	0	0	9.7*	-8	nt	-5	nt	nt	MC4R barr conf=4;MOR DOR agonist=9
NC(=S)c1cn(C2OC(CO)C(O)C2O)c2ncnc(N)c12 (stereo unspecified)	0	5	-2	nt	nt	31*	0	28
O=C(NN=Cc1ccc(N(CCCl)CCCl)cc1)C(=O)c1c[nH]c2ccccc12	1	0	1	-8	nt	31*	2	27
COc1ccc(CC2NCC(O)C2OC(C)=O)cc1 (stereo unspecified)	0	0	-1	nt	nt	17	nt	nt
CCOc1cc(CNCCc2c[nH]c3ccccc23)cc(Cl)c1OCC	0	1	15*	nt	8	5	nt	nt	MC4R barr conf=17*;MOR DOR agonist=8
CCOc1c(Cl)cc(CNCCc2c[nH]c3ccccc23)cc1OC	0	-1	-1	8	5	-1	nt	nt
SMILES	aDG glyco act	Tb MetRS inh	MC4R barr agon	H9c2 TAG inh	NTR1 ag	MC4R antagonist	cAMP nonselect	MC4R antag conf	others
CCOC(=O)[C@]12Cc3cc(C)ccc3[C@H]1N(C(C)C)C(=O)c1ccccc12	0	0	nt	nt	nt	nt	nt	nt
CCCC(C)CC1(CCO)C(=O)NC(=S)NC1=O (stereo unspecified)	0	0	-1	-2	nt	7	nt	nt
COc1cc2c(cc1OC)-c1c(OC)c(OC)cc3c1C(C2)N(C)CC3 (stereo unspecified)	1	-1	0	nt	3	-8	nt	nt
C[CH2][Hg][S]c1ccccc1C(=O)O	0	-1	-1	99	97*	95*	40*	91*	NTR1 ag confirm=95*
N[C@@H](Cc1c[nH]c2ccccc12)c1nnc(SCc2ccc(Cl)cc2)o1	0	0	10*	12	0	-3	nt	nt	MC4R barr conf=4;MOR DOR agonist=6
NC(N)=N/N=C/c1cn(-c2ccccc2)nc1-c1cccs1	-1	0	12*	124*	3	-4	nt	nt	MC4R barr conf=19*;MOR DOR agonist=24*
CC12CCC3C(CC=C4CC(O)CCC43C)C1C/C(=C\c1ccccc1F)C2=O (stereo unspecified)	0	0	27*	nt	28	7	nt	nt	MC4R barr conf=25*;MOR DOR agonist=4
COC(=O)[C@@]1(Sc2ccc(C)cc2)CC(=O)N(P(=O)(OC)OC)[C@@H]1c1ccccc1	0	0	nt	nt	nt	nt	nt	nt
COC(=O)C1=C(c2ccc(OCc3ccccc3)c(F)c2)C[C@@H]2CC[C@H]1N2C	0	-1	4	13	nt	12	nt	nt
C=CCN1C(=O)NC(=O)/C(=C\c2ccc(-c3ccccc3[N+](=O)[O-])o2)C1=O	0	0	0	-5	15	13	nt	nt
